From ChEMBL document CHEMBL1131102, “A new series of highly potent growth hormone-releasing peptides derived from ipamorelin” (J Med Chem, 1998)
“And” between values parts separate entries of the source, which are not always exact repeats. Identical values can stand only once. Non-standard residues stand in square brackets, D forms with d. Residues, ends and D or L forms follow the SMILES beside them. d2Nal = N[C@H](Cc1ccc2ccccc2c1)C(=O)O; 3Amb = NCc1cccc(C(=O)O)c1; Aib = CC(C)(N)C(=O)O

Legend:
[1] = organism: Rattus norvegicus; test: Tested in vitro for GH-releasing potency against rat pituitary cells.; assay type: functional; settings: Pituitary gland cell
Procedure, shortened: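 Rat pituitaries were trypsin-dispersed into single cells and cultured 3 days, then washed and stimulated 15 min with secretagogue. Supernatant GH was measured by rat GH SPA. EC50 came from a Hill fit of release above basal; Emax as % of GHRP-6 maximum. Mean ± SEM of 1–5 experiments.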

[2] = tested on: Rattus norvegicus; test: Compound was tested in vivo for GH-releasing potency against anesthetized female rats; assay type: functional
Procedure, shortened: (§1)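 Male or female rats (250 ± 25 g) were anesthetized with pentobarbital ip (50 mg/mL, 1.2 mL/kg). After 15 min, orbital blood was taken, then compound was given as an iv tail-vein bolus (2 mL/kg) and blood sampled again at 10 min. Rat GH was assayed in heparinized plasma. At least five doses, six rats per dose. ED50 by Hill fit; Emax as % of GHRP-6.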

[3] = tested on: Rattus norvegicus; test: (§2) Tested in vivo for GH-releasing potency against anesthetized male rats; assay type: functional; procedure, shortened: as §1
[4] = tested on: Rattus norvegicus; test: as §2; assay type: functional; set-up: unit not given here; procedure, shortened: as §1
[5] = Oral bioavailability in dog (Beagle); assay type: ADME, organism-based, Canis lupus familiaris; settings: in vivo
Procedure, shortened: (§3)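 Fasted (overnight) male and female Beagle dogs; dosed po by gavage (2.7 or 1.8 mg/kg) and iv as a hind-leg-vein bolus (0.5 mg/kg), with a 1-week washout between routes. Vehicle was citrate/phosphate buffer, pH 5.0. EDTA blood was drawn from a front-leg vein up to 6 h. Plasma compound was measured by HPLC-UV after solid-phase extraction. AUC(0–6 h); f = AUCpo·doseiv/(AUCiv·dosepo).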

[6] = organism: Sus scrofa; test: (§4) Compound was tested for GH-releasing potency against female Danish slaughter swine.; assay type: functional
Procedure, shortened: (§5)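 Swine with jugular catheters received single iv injections in increasing doses (range 0.03–500 nmol/kg), five doses per experiment at 24-h intervals. Vehicle was phosphate/citrate buffer diluted in saline with 0.5% porcine serum albumin. Blood was sampled from 1 h before to 3 h after dosing; pGH by ELISA. Basal-adjusted Cmax was fitted (Hill or Michaelis–Menten) for ED50; six swine.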

[7] = tested on: Canis familiaris; test: Basal GH release was measured after 0.5 mg/kg iv administration into Beagle dogs; assay type: functional, Canis lupus familiaris
Procedure, shortened: (§6)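 Fasted (overnight) Beagle dogs were given compound in citrate/phosphate buffer, pH 5.0, either as a 0.5 mg/kg iv bolus in a hind-leg vein or by po gavage (2.7 or 1.8 mg/kg). Iv and po dosing were separated by a 1-week washout. EDTA blood was drawn from a front-leg vein at intervals up to 6 h. Plasma GH was measured by porcine GH ELISA.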

[8] = tested on: Canis familiaris; test: Basal GH release was measured after 1.8 mg/kg po administration into Beagle dogs; assay type: functional, Canis lupus familiaris; procedure, shortened: as §6
[9] = tested on: Canis familiaris; test: Area under curve was measured after iv administration into Beagle dog; assay type: ADME, organism-based, Canis lupus familiaris; settings: in vivo; procedure, shortened: as §3
[10] = organism: Sus scrofa; test: as §4; assay type: functional, organism-based; procedure, shortened: as §5
[11] = tested on: Canis familiaris; test: Area under curve was measured after po administration into Beagle dog; assay type: ADME, organism-based, Canis lupus familiaris; settings: in vivo; procedure, shortened: as §3
[12] = tested on: Rattus norvegicus; test: Tested in vivo for GH-releasing potency against anesthetized female rats; assay type: functional; procedure, shortened: as §1
[13] = tested on: Canis familiaris; test: Basal GH release was measured after 2.7 mg/kg po administration into Beagle dogs; assay type: functional, Canis lupus familiaris; procedure, shortened: as §6
[14] = Rattus norvegicus, read-out: Emax

Compound | EC50 [1] [nM] | Emax [1] [%] | ED50 [4] | also measured
CN(C(=O)c1cccc(CN)c1)[C@H](Cc1ccc2ccccc2c1)C(=O)N(C)[C@H](Cc1ccccc1)C(N)=O | 115 | 85 | – | –
CN(C(=O)[C@@H](Cc1ccc2ccccc2c1)N(C)C(=O)c1cccc(CN)c1)[C@@H](CO)Cc1ccccc1 | 265 | 75 | – | ED50 [2]: > 1000 nmol/kg
CN(C(=O)[C@@H](Cc1ccc2ccccc2c1)NC(=O)c1cccc(CN)c1)[C@H](Cc1ccccc1)C(N)=O | 170 | 85 | – | ED50 [2]: > 1000 nmol/kg
CNC(=O)[C@@H](Cc1ccccc1)N(C)C(=O)[C@@H](Cc1ccc2ccccc2c1)N(C)C(=O)c1cccc(CN)c1 | 40 | 110 | – | –
C[C@H](NC(=O)[C@@H](Cc1c[nH]c2ccccc12)NC(=O)[C@@H](N)Cc1c[nH]cn1)C(=O)N[C@@H](Cc1c[nH]c2ccccc12)C(=O)N[C@H](Cc1ccccc1)C(=O)N[C@@H](CCCCN)C(N)=O (H-H[dW]AW[dF]K-NH2) | 2.2 | 100 | – | Emax [12]: 60% and 100%; ED50 [6]: 0.0039 µmol/kg; Emax [6]: 100%
NCCCC[C@H](NC(=O)[C@@H](Cc1ccccc1)NC(=O)[C@@H](Cc1ccc2ccccc2c1)NC(=O)c1cccc(CN)c1)C(N)=O (H-[3Amb][d2Nal][dF]K-NH2) | – | 85 | >4800 | –
C[C@H](NC(=O)[C@@H](Cc1ccc2ccccc2c1)NC(=O)[C@@H](C)N)C(=O)N[C@@H](Cc1c[nH]c2ccccc12)C(=O)N[C@H](Cc1ccccc1)C(=O)N[C@@H](CCCCN)C(N)=O [PRALMORELIN] (H-[dA][d2Nal]AW[dF]K-NH2) | 1.8 | 85 | – | Emax [12]: 90%; Emax [12, 14]: 100%; ED50 [6]: 0.0006 µmol/kg; Emax [6]: 75%

Continued, in another order:

EC50 [1] [nM] | Compound | Emax [1] [%] | ED50 [4] | also measured
3.8 | CNC(=O)[C@@H](Cc1ccccc1)N(C)C(=O)[C@@H](Cc1ccc2ccccc2c1)N(C)C(=O)[C@H](Cc1c[nH]cn1)NC(=O)C(C)(C)N | 110 | – | –
1.5 | CN(C(=O)[C@H](Cc1c[nH]cn1)NC(=O)C(C)(C)N)[C@H](Cc1ccc2ccccc2c1)C(=O)N(C)[C@H](Cc1ccccc1)C(=O)N[C@@H](CCCCN)C(N)=O | 85 | – | ED50 [2]: 14 nmol/kg
2 | CN(C(=O)[C@@H](Cc1ccc2ccccc2c1)NC(=O)[C@H](Cc1c[nH]cn1)NC(=O)C(C)(C)N)[C@H](Cc1ccccc1)C(=O)N[C@@H](CCCCN)C(N)=O | 100 | 1.8 | Emax [3]: 90%
0.5 | CN(C(=O)[C@@H](Cc1ccc2ccccc2c1)NC(=O)c1cccc(CN)c1)[C@H](Cc1ccccc1)C(=O)N[C@@H](CCCCN)C(N)=O | 80 | 80 | bioavailability [5]: 10%; Emax [6]: 70%; Emax [3]: 90%; Basal GH [7]: 1.2 ng/mL; Basal GH [8]: 1.2 ng/mL; AUC [9]: 137 ng·h/mL; ED50 [10]: 2 nM/kg; AUC [11]: 48 ng·h/mL
10 | CNCc1cccc(C(=O)N[C@H](Cc2ccc3ccccc3c2)C(=O)N[C@H](Cc2ccccc2)C(=O)N[C@@H](CCCCN)C(N)=O)c1 | 85 | 65 | Emax [3]: 30%
85 | NCCCC[C@H](NC(=O)[C@@H](Cc1ccccc1)NC(=O)[C@@H](Cc1ccc2ccccc2c1)NC(=O)c1ccccc1CN)C(N)=O | 60 | – | –
110 | NCCCC[C@H](NC(=O)[C@@H](Cc1ccccc1)NC(=O)[C@@H](Cc1ccc2ccccc2c1)NC(=O)c1ccc(CN)cc1)C(N)=O | 50 | – | –
5 | CN(C(=O)c1cccc(CN)c1)[C@H](Cc1ccc2ccccc2c1)C(=O)N(C)[C@H](Cc1ccccc1)C(=O)N[C@@H](CCCCN)C(N)=O | 80 | – | ED50 [2]: 146 nmol/kg; Emax [12, 14]: 100%
1.3 | CC(C)(N)C(=O)N[C@@H](Cc1c[nH]cn1)C(=O)N[C@H](Cc1ccc2ccccc2c1)C(=O)N[C@H](Cc1ccccc1)C(=O)N[C@@H](CCCCN)C(N)=O [IPAMORELIN] (H-[Aib]H[d2Nal][dF]K-NH2) | 85 | 85 | Basal GH [13]: 5.4 ng/mL; bioavailability [5]: 4%; ED50 [6]: 0.0023 µmol/kg; Emax [6]: 88%; Emax [3]: 120%; Basal GH [7]: 1.6 ng/mL
